Among the data in ChEMBL document CHEMBL1765019, “Design, synthesis and biological activity of thiazolidine-4-carboxylic acid derivatives as novel influenza neuraminidase inhibitors” (Bioorg Med Chem, 2011) are IC50 values, retold here.

By pIC50 is commonly meant the IC50 on a negative log10 scale, so that one unit is a factor of ten.

Molecules are shown by their SMILES. pIC50: −log10 of the molar value.

The target of this test is Neuraminidase (Influenza A virus, UniProt B4URF0). Kind of test: Inhibition of influenza A virus neuraminidase assessed as cleavage of MUNANA substrate by fluorescence assay. In a few lines:
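Screening-kit NA enzyme, not from an avian H5N1 strain, incubated with buffer, substrate and inhibitor at 37 °C. Reaction stopped with stop solution. IC50 taken from percent inhibition plotted against inhibitor concentration; each point in duplicate.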
For `O=C(O)[C@@H]1CSC(c2ccccc2O)N1C(=O)CCl` (mixture of isomers), the pIC50 is 5.23. Take `N#Cc1ccc(C2SC[C@@H](C(=O)O)N2C(=O)Cc2ccccc2)cc1` (mixture of isomers): the pIC50 is 5.61. Under `N#Cc1ccc(C2SC[C@@H](C(=O)O)N2C(=O)CN)cc1` (mixture of isomers) stands 6.09; under `N#Cc1ccc(C2SC[C@@H](C(=O)O)N2C(=O)CCl)cc1` (mixture of isomers), 5.06. Under `N#Cc1ccc(C2N[C@H](C(=O)O)CS2)cc1` (mixture of isomers) stands 4.63; under `O=C(O)[C@@H]1CSC(c2ccccc2)N1` (mixture of isomers), 4.67; under `NCC(=O)N1C(c2ccco2)SC[C@H]1C(=O)O` (mixture of isomers), 6.01. Under `O=C(O)[C@@H]1CSC(c2ccccc2[N+](=O)[O-])N1C(=O)Cc1ccccc1` (mixture of isomers) stands 5.73; under `O=C(O)[C@@H]1CSC(c2ccccc2[N+](=O)[O-])N1C(=O)CCl` (mixture of isomers), 5.12. For `O=C(O)c1ccccc1C1SC[C@@H](C(=O)O)N1C(=O)CCl` (mixture of isomers), the pIC50 was 4.97.

In the case of `O=C(O)[C@@H]1CSC(c2ccco2)N1C(=O)Cc1ccccc1` (mixture of isomers), the negative logarithm of the IC50 (pIC50) was 5.54. Under `O=C(O)[C@@H]1CSC(c2ccco2)N1` (mixture of isomers) stands 4.37; under `O=C(O)[C@@H]1CSC(c2ccccc2O)N1C(=O)Cc1ccccc1` (mixture of isomers), 6.19. For `O=C(O)[C@@H]1CSC(c2ccccc2)N1C(=O)CCl` (mixture of isomers) the value was 5.12; for `COc1cccc(C2SC[C@@H](C(=O)O)N2C(=O)CCl)c1O` (mixture of isomers), 5.10; for `O=C(O)[C@@H]1CSC(c2ccco2)N1C(=O)CCl` (mixture of isomers), 4.89. Under `COc1cccc(C2SC[C@@H](C(=O)O)N2C(=O)CN)c1O` (mixture of isomers) stands 6.85. Regarding `COc1cccc(C2SC[C@@H](C(=O)O)N2C(=O)Cc2ccccc2)c1O` (mixture of isomers), the negative logarithm of the IC50 (pIC50) was 5.79. For `O=C(O)[C@@H]1CSC(c2ccccc2[N+](=O)[O-])N1` (mixture of isomers) the value was 4.65; for `COc1cccc(C2N[C@H](C(=O)O)CS2)c1O` (mixture of isomers), 4.91; for `NCC(=O)N1C(c2ccccc2O)SC[C@H]1C(=O)O` (mixture of isomers), 6.68. Under `NCC(=O)N1C(c2ccccc2)SC[C@H]1C(=O)O` (mixture of isomers) stands 6.28. On to `NCC(=O)N1C(c2ccccc2C(=O)O)SC[C@H]1C(=O)O` (mixture of isomers), for which the negative logarithm of the IC50 (pIC50) was 6.55. For `NCC(=O)N1C(c2ccccc2[N+](=O)[O-])SC[C@H]1C(=O)O` (mixture of isomers) the value was 5.99. `O=C(O)c1ccccc1C1N[C@H](C(=O)O)CS1` (mixture of isomers): the pIC50 is 4.74. Under `O=C(O)[C@@H]1CSC(c2ccccc2O)N1` (mixture of isomers) stands 4.69; under `O=C(O)[C@@H]1CSC(c2ccccc2)N1C(=O)Cc1ccccc1` (mixture of isomers), 5.92. Under `O=C(O)c1ccccc1C1SC[C@@H](C(=O)O)N1C(=O)Cc1ccccc1` (mixture of isomers) stands 5.72.
